This note sets out measurements from ChEMBL document CHEMBL3580634, “Discovery of a high affinity and selective pyridine analog as a potential positron emission tomography imaging agent for cannabinoid type 2 receptor” (J Med Chem, 2015).

The target of data set [1] is T1, Cannabinoid receptor 2 (Homo sapiens, UniProt P34972). Briefly: Binding affinity to human CB2 receptor. The procedure, abridged:
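Competition binding with [³H]CP-55,940 on membranes from CHO cells expressing human CB2. Buffer: 50 mM Tris, 5 mM MgCl₂, 2.5 mM EGTA, 0.1% fatty-acid-free BSA, pH 7.4. Incubated 1 h at 30 °C with shaking, then rapid filtration through 0.5% polyethylenimine-coated filters. Ki from nonlinear regression, using Kd from saturation experiments. Single experiment, triplicates, 10 concentrations.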

Data set [2] is described as follows: Ratio of drug level in brain to plasma in ip dosed rat. The format is ADME, organism-based. The following applies: read-out: BPR.
Data set [3] in a line: Drug level in brain of ip dosed rat after 1 hr. The format is ADME, organism-based. The following applies: read-out: Drug uptake.
A short description of data set [4]: Lipophilicity, log D of the compound in n-octanol/phosphate buffer pH 7.4 by shake flask method. It counts as physicochemical.
The target of data set [5] is T1, Cannabinoid receptor 2. Briefly: Displacement of [3H]CP-55,940 from human CB2 receptor expressed in CHO cell membranes. The procedure, abridged:
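Membranes from CHO cells expressing human or murine CB2 were incubated with [3H]CP-55,940 in 50 mM Tris, 5 mM MgCl2, 2.5 mM EGTA, 0.1% fatty-acid-free BSA, pH 7.4, 1 h at 30 °C with shaking. Reaction stopped by filtration through PEI-coated GF/B. Ki from nonlinear regression using saturation-derived Kd. Ten concentrations in triplicate.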
In general terms: In a radioligand displacement assay an active substance lowers the binding of a labelled ligand.

A short description of data set [6]: Lipophilicity, log D of the radio-labeled compound in n-octanol/phosphate buffer pH 7.4 by shake flask method. The format is physicochemical. An outline of the steps: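 Formulated radiotracer (8 MBq) was added to n-octanol and phosphate buffer pH 7.4, each presaturated with the other, shaken 15 min and centrifuged 5000g 5 min. Radioactivity in both phases was gamma-counted and D taken as their ratio; n = 5.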

A short description of data set [7]: Stability in rat plasma assessed as intact compound remaining at 4 MBq at 37 degC incubated for 5 to 20 mins by radio-TLC method. The format is ADME, cell-free. Particulars: read-out: Stability; call rule not given here. An outline of the steps: (§1)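 Mouse, rat or human plasma was incubated with formulated radiotracer (4 MBq) at 37 °C with shaking. Aliquots taken at 5, 10, 15 and 20 min were quenched with ice-cold acetonitrile and centrifuged. Supernatant was analysed by radio-TLC in hexane/EtOAc (1:1).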

Data set [8] is described as follows: Stability in mouse plasma assessed as intact compound remaining at 4 MBq at 37 degC incubated for 5 to 20 mins by radio-TLC method. It counts as ADME, cell-free. The following applies: read-out: Stability. An outline of the steps: as §1
For another data set, the system named is Plasma. Briefly: Stability in human plasma assessed as compound degradation at 4 MBq at 37 degC […] by radio-TLC method. The format is ADME, cell-free. Particulars: 40 min.
Data set [9] deals with Spleen. The experiment in a line: Biodistribution in rat spleen at 0.2 nM incubated for 15 mins by autoradiography. It counts as ADME. Particulars: 0.25 h, 0.0002 µM. The procedure, abridged:
(§2)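 Mouse or rat spleen cryosections (20 μm) were thawed on ice and preconditioned in 50 mM Tris/HCl, 5% BSA, pH 7.4, then incubated 15 min at rt with 0.2 nM radioligand, alone or with 5 μM blocker. Washed in Tris/HCl with 1% BSA and 5% EtOH (2 × 2 min) and water on ice, then exposed 30 min to phosphor imager plates.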

In data set [10] the test system is Spleen. The experiment in a line: Biodistribution in mouse spleen at 0.2 nM incubated for 15 mins by autoradiography. Particulars: 0.25 h, 0.0002 µM. The format is ADME. The procedure, abridged: as §2
Data set [11] relates to Spleen. The experiment in a line: Biodistribution in rat spleen at 0.2 nM incubated for 15 mins in presence of 5 uM CB2 ligand GW405833 by autoradiography. It counts as ADME. The following applies: 0.25 h, 0.0002 µM. The procedure, abridged:
as §2

For data set [12], the system named is Spleen. The experiment in a line: Biodistribution in mouse spleen at 0.2 nM incubated for 15 mins in presence of 5 uM CB2 ligand GW405833 by autoradiography. The following applies: 0.25 h, 0.0002 µM. It counts as ADME. The procedure, abridged: as §2
Data set [13] has as its system Spleen. The experiment in a line: Biodistribution in Wistar rat spleen at 11 to 18 MBq, iv measured during first 10 mins by PET/CT imaging method. The following applies: in vivo. The format is ADME, organism-based. The procedure, abridged: (§3)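 Isoflurane-anaesthetized male Wistar rats received 11–18 MBq (0.06–0.09 nmol) tracer via tail vein. Dynamic PET ran 60 min from injection, then CT. For displacement, 1.5 mg/kg blocker was given iv 10 min after tracer; 2 rats per condition. Temperature held at 37 °C. Reconstruction by 2D-OSEM without attenuation correction. Uptake given as SUV.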

Data set [14] has as its system Spleen. The experiment in a line: Biodistribution in Wistar rat spleen at 11 to 18 MBq, iv treated with 1.5 mg/kg CB2 ligand GW405833 injected 10 mins after compound dosing by PET/CT imaging method. The format is ADME, organism-based. Particulars: in vivo. The procedure, abridged:
as §3

Data set [15] relates to Spleen. Briefly: Biodistribution in Wistar rat spleen at 11 to 18 MBq, iv measured after 10 mins by PET/CT imaging method. It counts as ADME, organism-based. The following applies: in vivo. An outline of the steps:
as §3

Data set [16] concerns Spleen. Briefly: Biodistribution in Wistar rat spleen at 11 to 18 MBq, iv treated with 1.5 mg/kg CB2 ligand GW405833 injected 10 mins after compound dosing and measured 15 mins after GW405833 dosing by PET/CT imaging method. It counts as ADME, organism-based. The following applies: in vivo, 0.25 h. The procedure, abridged:
as §3

Data set [17] has as its system Spleen. Briefly: Biodistribution in Wistar rat spleen at 6 to 10 MBq, iv treated with 1.5 mg/kg CB2 ligand GW405833 injected 1 mins after compound dosing by gamma counting method. It counts as ADME, organism-based. The following applies: in vivo.
Data set [18] relates to Brain. Briefly: Biodistribution in Wistar rat brain at 6 to 10 MBq, iv measured after 15 mins by gamma counting method. It counts as ADME, organism-based. Particulars: in vivo, 0.25 h. The procedure, abridged: (§4)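 Male Wistar rats (5 weeks old) received 6–10 MBq (0.03–0.05 nmol) tracer via tail vein. For blocking, 1.5 mg/kg blocker was given iv shortly before the tracer (n = 3). Rats were decapitated under isoflurane at 15 min pi. Organs were weighed and gamma-counted, expressed as normalized %ID/g tissue (per 1 kg body weight). One baseline animal was excluded for paravenous injection.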

The test system of a further data set is Small intestine. Briefly: Biodistribution in Wistar rat small intestine at 6 to 10 MBq, iv measured after 15 mins by gamma counting method. The format is ADME, organism-based. The following applies: in vivo, 0.25 h. An outline of the steps: as §4
A further data set has as its system Liver. The experiment in a line: Biodistribution in Wistar rat liver at 6 to 10 MBq, iv measured after 15 mins by gamma counting method. It counts as ADME, organism-based. The following applies: in vivo, 0.25 h. An outline of the steps:
as §4

Data set [19] relates to Brain. Briefly: Biodistribution in Wistar rat brain at 48 MBq, iv measured after 20 mins by radio-TLC method. It counts as ADME, organism-based. The following applies: in vivo.
The nature of data set [20]: Biodistribution in Wistar rat plasma assessed as intact parent tracer level at 48 MBq, iv measured after 5 mins by radio-TLC method. Particulars: read-out: Drug uptake. It counts as ADME, organism-based. An outline of the steps: (§5)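 After iv tracer, rat plasma was taken at 5, 10 and 20 min. Urine and brain were collected at 20 min sacrifice. Plasma was separated at 5000g, 5 min, 4 °C. Proteins in plasma, urine and PBS brain homogenate were precipitated with cold acetonitrile and centrifuged. Supernatants were run by radio-TLC in hexane/EtOAc (1:1), reported as % of total activity.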

Data set [21] is described as follows: Biodistribution in Wistar rat plasma assessed as intact parent tracer level at 48 MBq, iv measured after 10 mins by radio-TLC method. It counts as ADME, organism-based. Particulars: read-out: Drug uptake. The procedure, abridged: as §5
Data set [22] can be described thus: Biodistribution in Wistar rat plasma assessed as intact parent tracer level at 48 MBq, iv measured after 20 mins by radio-TLC method. The format is ADME, organism-based. Particulars: read-out: Drug uptake. An outline of the steps:
as §5

The nature of data set [23]: Drug metabolism in Wistar rat urine assessed as hydrophilic radio-metabolites level at 48 MBq, iv measured after 5 to 20 mins by radio-TLC method. It counts as ADME, organism-based. Particulars: in vivo. An outline of the steps:
as §5

Data set [24] relates to Brain. Briefly: Biodistribution in brain of mouse model of LPS-induced neuroinflammation at 10 to 27 MBq, iv treated with 10 mg/kg LPS 5 days before PET scan by PET imaging method. It counts as ADME, organism-based. The following applies: in vivo, 120 h. An outline of the steps:
(§6)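 Male CD-1 mice got 10 mg/kg LPS (E. coli O111:B4) or saline ip 5 days before PET. Under isoflurane, 10–27 MBq tracer was injected via tail vein, with 60 min PET then CT. For blocking, 2.0 mg/kg blocker or vehicle was given sc 30 min before tracer. Whole-brain ROI was taken on an MRI T2 template, expressed as SUV; n = 2 per condition.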

Data set [25] relates to Brain. The experiment in a line: Biodistribution in brain of mouse model of LPS-induced neuroinflammation at 10 to 27 MBq, iv treated with 2 mg/kg CB2 ligand GW405833 injected 30 mins before PECT acquisition by PET imaging method. Particulars: in vivo, 0.5 h. It counts as ADME, organism-based. An outline of the steps:
as §6

Where only a bound is given, the exact number is not on record here.

T1 sequence (P34972 whole entry): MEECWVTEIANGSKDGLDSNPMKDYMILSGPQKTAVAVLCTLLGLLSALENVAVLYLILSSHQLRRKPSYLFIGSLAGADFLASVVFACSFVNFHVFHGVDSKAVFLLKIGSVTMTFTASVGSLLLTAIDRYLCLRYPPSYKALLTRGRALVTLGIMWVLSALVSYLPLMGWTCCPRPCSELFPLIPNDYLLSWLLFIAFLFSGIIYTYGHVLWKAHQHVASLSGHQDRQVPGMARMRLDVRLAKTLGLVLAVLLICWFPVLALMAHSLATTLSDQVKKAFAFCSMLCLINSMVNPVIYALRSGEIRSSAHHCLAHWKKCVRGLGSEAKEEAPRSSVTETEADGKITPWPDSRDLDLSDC

In the case of `COc1ccc2c(c1)c(CCN1CCOCC1)c(C)n2C(=O)c1cccc(Cl)c1Cl`, at Cannabinoid receptor 2 [1], the inhibitory constant (Ki) was determined as 3.9 nM. Moreover, the Kp in data set [2] worked out at 5. Moreover, in data set [3], the concentration at 1 h is greater than 100 nM.

On to `CCOC(=O)C(CC)(CC)NC(=O)c1ccc(N2CC(O[11CH3])C2)c(OCC2CC2)n1`, for which the logD in data set [4] and in [6] was 1.94 in each case. Besides, affinity at Cannabinoid receptor 2 [5] was put at a Ki of 2.5 nM. Further, the remaining at 4 MBq turned out to be 86% in data set [7] and 84% in data set [8]. Further, the Stability result in the data set with Plasma is recorded as “Stable”. In addition, the Drug uptake entry in the data set on Spleen [9] was “Active”; in the data set with Spleen [10] it was “Active”; in the data set on Spleen [11] it was “Not Active”; in the data set with Spleen [12], “Not Active”; with Spleen [13], “Active”; in the data set on Spleen [14], “Not Active”. Besides, the Drug uptake result in the data set on Spleen [15] is listed as “Not Active”; in the data set on Spleen [16], “Not Active”; in the data set with Spleen [17], “Not Active”; in the data set with Brain [18] it was “Not Active”; with Small intestine, “Active”; in the data set on Liver it was “Active”. The Drug uptake result is “Not Active” in the data set on Brain [19], “Active” with Brain [24] and “Not Active” in the data set with Brain [25]. Moreover, the remaining at 5 min in [20] amounted to 51%. Also, in data set [21], the remaining at 10 min is 37%. Besides, in [22], the remaining at 20 min amounted to 21%. In addition, the Drug metabolism result in data set [23] is on record as “metabolite_detected”.

Broadly, the Ki is the dissociation constant of the complex between target and ligand, obtained from inhibition or displacement. The low end stands for higher affinity, the high end for lower affinity. For orientation: logD means the decadic logarithm of the distribution of all forms, ionised or not, between an organic phase and buffer at a given pH. Read a high logD as higher lipophilicity.
